# From ChEMBL document CHEMBL4304743, “Discovery of ( E)- N1-(3-Fluorophenyl)- N3-(3-(2-(pyridin-2-yl)vinyl)-1 H-indazol-6-yl)malonamide (CHMFL-KIT-033) as a Novel c-KIT T670I Mutant Selective Kinase Inhibitor for Gastrointestinal Stromal Tumors (GISTs)” (J Med Chem, 2019)
# Activity calls are given as the source filed them. The rule behind the calls is not given here.
# Key:
# [1] = system: Mus musculus; experiment: Inhibition of c-KIT phosphorylation at Y823 residue in tumor of human GIST5R cells xenografted in nude mouse at 100 mg/kg, po administered as single dose and measured after 2 hrs; assay type: functional, organism-based
# In short: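 Female nu/nu mice bearing subcutaneous GIST-5R xenografts (cells in Matrigel, right flank) given one oral gavage dose of 100 mg/kg in HKI suspension (0.5% methocellulose/0.4% Tween80 in ddH2O). Tumors collected over a 2 h time course; p-c-KIT, p-ERK and p-AKT assessed by Western blot; plasma drug levels monitored in parallel.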
# [2] = system: Mast/stem cell growth factor receptor Kit (Homo sapiens), P10721 [UNDEFINED MUTATION]; experiment: Inhibition of c-KIT 560 to 578 deletion/T670I double mutant in human GISTT1 cells assessed as reduction in STAT3 phosphorylation after 1 hr by Western blot analysis; assay type: cell-based
# Sequence of Mast/stem cell growth factor receptor Kit (Homo sapiens), P10721 [UNDEFINED MUTATION] (P10721 whole entry, looked up, stated change not applied, the tested form may be a part): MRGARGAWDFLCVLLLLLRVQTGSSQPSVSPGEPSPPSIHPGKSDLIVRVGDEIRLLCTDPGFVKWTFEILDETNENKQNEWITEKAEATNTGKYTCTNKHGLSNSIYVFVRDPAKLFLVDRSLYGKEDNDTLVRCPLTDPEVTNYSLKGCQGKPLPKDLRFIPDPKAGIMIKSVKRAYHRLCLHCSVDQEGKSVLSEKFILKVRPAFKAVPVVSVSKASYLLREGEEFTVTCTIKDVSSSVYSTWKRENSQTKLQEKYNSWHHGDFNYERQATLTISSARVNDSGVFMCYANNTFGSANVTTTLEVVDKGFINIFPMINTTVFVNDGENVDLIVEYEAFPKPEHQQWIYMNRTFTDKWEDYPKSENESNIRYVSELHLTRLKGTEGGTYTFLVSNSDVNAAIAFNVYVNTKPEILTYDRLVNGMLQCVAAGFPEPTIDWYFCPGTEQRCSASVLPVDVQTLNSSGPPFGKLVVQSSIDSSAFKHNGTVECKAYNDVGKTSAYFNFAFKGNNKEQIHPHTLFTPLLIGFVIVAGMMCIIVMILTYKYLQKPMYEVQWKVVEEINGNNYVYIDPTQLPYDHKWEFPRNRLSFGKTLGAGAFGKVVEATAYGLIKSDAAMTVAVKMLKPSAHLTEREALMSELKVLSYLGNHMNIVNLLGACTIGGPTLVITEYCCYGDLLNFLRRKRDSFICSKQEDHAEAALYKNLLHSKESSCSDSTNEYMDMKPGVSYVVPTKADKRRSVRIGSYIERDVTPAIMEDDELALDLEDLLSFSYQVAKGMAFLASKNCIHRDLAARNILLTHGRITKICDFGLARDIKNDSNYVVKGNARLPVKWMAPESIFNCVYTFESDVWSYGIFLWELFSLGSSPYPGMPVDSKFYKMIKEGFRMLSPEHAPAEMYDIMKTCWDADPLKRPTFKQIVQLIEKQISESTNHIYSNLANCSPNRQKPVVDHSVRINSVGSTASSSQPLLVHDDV
# In short: (§1)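 Serial compound dilutions applied for 1 h to GIST-T1, GIST-T1-T670I (CRISPR/Cas9 T670I knock-in, clone confirmed by Sanger sequencing) or GIST-5R cells in DMEM with 10% FBS. Cells then lysed and phospho-proteins detected by standard Western blotting.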
# [3] = target: Mast/stem cell growth factor receptor Kit (Homo sapiens, UniProt P10721, T670I); experiment: Inhibition of His-tagged c-KIT T670I mutant (544 to 935 residues) (unknown origin) expressed in baculovirus infected sf9 cells pre-incubated for 60 mins followed by ATP addition and measured after 1 hr by Z-LYTE assay
# Sequence of Mast/stem cell growth factor receptor Kit (Homo sapiens, UniProt P10721, T670I) (P10721 26-976 T670I limits assumed): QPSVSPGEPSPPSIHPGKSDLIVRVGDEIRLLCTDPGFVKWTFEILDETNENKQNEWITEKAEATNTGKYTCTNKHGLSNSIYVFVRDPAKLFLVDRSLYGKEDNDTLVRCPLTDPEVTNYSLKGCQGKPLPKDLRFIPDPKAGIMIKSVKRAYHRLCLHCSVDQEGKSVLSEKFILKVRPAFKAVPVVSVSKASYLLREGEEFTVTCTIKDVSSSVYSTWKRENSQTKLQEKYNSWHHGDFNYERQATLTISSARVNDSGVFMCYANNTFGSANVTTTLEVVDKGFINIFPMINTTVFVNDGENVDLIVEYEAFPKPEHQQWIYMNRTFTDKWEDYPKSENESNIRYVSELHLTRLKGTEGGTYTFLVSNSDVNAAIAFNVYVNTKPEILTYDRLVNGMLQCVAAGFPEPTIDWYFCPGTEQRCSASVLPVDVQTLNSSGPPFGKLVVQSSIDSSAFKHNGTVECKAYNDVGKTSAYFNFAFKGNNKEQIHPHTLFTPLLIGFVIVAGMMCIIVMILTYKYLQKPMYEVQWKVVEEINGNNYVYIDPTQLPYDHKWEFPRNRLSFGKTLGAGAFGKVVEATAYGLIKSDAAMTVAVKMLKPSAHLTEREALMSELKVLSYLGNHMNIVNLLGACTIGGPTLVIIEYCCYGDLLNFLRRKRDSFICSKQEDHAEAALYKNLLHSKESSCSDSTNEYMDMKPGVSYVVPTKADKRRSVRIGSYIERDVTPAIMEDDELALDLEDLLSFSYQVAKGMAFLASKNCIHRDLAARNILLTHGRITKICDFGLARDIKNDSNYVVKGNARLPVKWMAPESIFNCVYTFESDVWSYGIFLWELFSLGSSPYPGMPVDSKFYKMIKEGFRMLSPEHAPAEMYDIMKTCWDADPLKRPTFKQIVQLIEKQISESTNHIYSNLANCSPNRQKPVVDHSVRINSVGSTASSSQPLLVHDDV
# [4] = Cmax in Sprague-Dawley rat at 1 mg/kg, iv measured after 2 to 720 mins by LC-tandem mass spectrometry analysis; assay type: ADME, organism-based; design: dose 1 mg/kg, route intravenous; conditions: in vivo
# In short: (§2)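 Male Sprague-Dawley rats (190-210 g), fasted 12 h, randomized into two groups: 1 mg/kg i.v. or 10 mg/kg p.o., both formulated in 10% DMSO/90% of 5% glucose water. Blood sampled at 2-720 min (i.v.) or 5-720 min (p.o.). Plasma protein-precipitated with methanol, caffeine internal standard, LC-MS/MS. Noncompartmental analysis; triplicate, ±SD.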
# [5] = target: T1, Mast/stem cell growth factor receptor Kit (Homo sapiens, UniProt P10721); experiment: Inhibition of TEL fused wild type c-KIT (unknown origin) transfected in mouse BaF3 cells assessed as reduction in phosphorylation at Y823 residue after 2 hrs by Western blot analysis; assay type: cell-based
# T1 sequence (P10721 whole entry, the tested form may be a part): as the sequence (P10721 whole entry, looked up, stated change not applied, the tested form may be a part) above
# [6] = Antitumor activity against human GIST5R cells xenografted in nude mouse assessed as tumor growth inhibition at 100 mg/kg, po administered […] via gavage for 28 days relative to control; assay type: functional; conditions: 672 h, read-out: TGI
# In short: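 Female nu/nu mice (5 weeks old) given subcutaneous right-flank GIST-5R cells in Matrigel. Dosing began at tumors of 200-400 mm3; randomized, 4 mice per group. Daily oral dosing (QD) at 25, 50 or 100 mg/kg in 0.5% methylcellulose/0.4% Tween80, or vehicle alone, for 28 days. Body weight and tumor volume, (W²×L)/2, measured daily; mean±SEM.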
# [7] = Apparent volume of distribution in mouse at 1 mg/kg, iv measured after 2 to 720 mins by LC-tandem mass spectrometry analysis; assay type: ADME, organism-based; conditions: in vivo, read-out: Vz
# In short: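 Mice dosed 1 mg/kg i.v. or 10 mg/kg p.o.; plasma drug levels by LC-MS/MS, parameters by noncompartmental analysis; values not from triplicate testing.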
# [8] = system: Mast/stem cell growth factor receptor Kit (Homo sapiens), P10721 [UNDEFINED MUTATION]; experiment: Inhibition of c-KIT 560 to 578 deletion/T670I double mutant in human GIST5R cells assessed as reduction in ERK phosphorylation at T202/Y204 residue at 0.1 uM to 3 uM after 1 hr by Western blot analysis; assay type: cell-based; in short: as §1
# [9] = system: Mast/stem cell growth factor receptor Kit (Homo sapiens), P10721 [N822K]; experiment: Inhibition of TEL fused c-KIT N822K mutant (unknown origin) transfected in mouse BAF3 cells assessed as growth inhibition after 72 hrs by CCK8 assay; assay type: cell-based
# Sequence of Mast/stem cell growth factor receptor Kit (Homo sapiens), P10721 [N822K] (P10721 whole entry N822K, the tested form may be a part): as the sequence (P10721 whole entry, looked up, stated change not applied, the tested form may be a part) above, with N822K counted along it
# In short: (§3)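 Tel-c-KIT-transformed BaF3 lines (IL-3 independent) kept in RPMI 1640 with 10% FBS, 2% L-glutamine and pen/strep. Cells at 1.5 to 5 × 10^4 cells/mL mixed with graded compound and incubated 72 h at 37 °C, 5% CO2. Viability by CCK-8 absorbance at 450 nm, normalized to DMSO. GI50 from dose–response fit.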
# [10] = target: Serine/threonine-protein kinase pim-3 (Homo sapiens, UniProt Q86V86); experiment: Binding affinity to wild-type human partial length PIM3 (G16 to A317 residues) expressed in bacterial expression system assessed as enzyme remaining activity at 1 uM by Kinomescan assay relative to control
# In short: (§4)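 KINOMEscan competition binding panel of 468 kinases and mutants, compound at 1 μM; binding reported as percent of control.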
# [11] = system: Mast/stem cell growth factor receptor Kit (Homo sapiens), P10721 [D816V]; experiment: Inhibition of TEL fused c-KIT D816V mutant (unknown origin) transfected in mouse BAF3 cells assessed as growth inhibition after 72 hrs by CCK8 assay; assay type: cell-based; in short: as §3
# Sequence of Mast/stem cell growth factor receptor Kit (Homo sapiens), P10721 [D816V] (P10721 whole entry D816V, the tested form may be a part): as the sequence (P10721 whole entry, looked up, stated change not applied, the tested form may be a part) above, with D816V counted along it
# [12] = system: Mast/stem cell growth factor receptor Kit (Homo sapiens), P10721 [L576P]; experiment: Binding affinity to human partial length c-KIT L576P mutant (Y545 to D952 residues) expressed in bacterial expression system assessed as enzyme remaining activity at 1 uM by Kinomescan method relative to control
# Sequence of Mast/stem cell growth factor receptor Kit (Homo sapiens), P10721 [L576P] (P10721 whole entry L576P, the tested form may be a part): as the sequence (P10721 whole entry, looked up, stated change not applied, the tested form may be a part) above, with L576P counted along it
# In short: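 KINOMEscan binding profile (DiscoverX) run at 1 μM against a panel of 468 kinases and mutants. Read-out is percent of control (%Ctrl) remaining bound.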
# [13] = system: Mast/stem cell growth factor receptor Kit (Homo sapiens), P10721 [UNDEFINED MUTATION]; experiment: Inhibition of c-KIT 560 to 578 deletion mutant in human GISTT1 cells assessed as reduction in c-KIT autophosphorylation at Y703 residue at 0.1 uM to 3 uM after 1 hr by Western blot analysis; assay type: cell-based; in short: as §1
# [14] = AUC (0 to t) in Sprague-Dawley rat at 1 mg/kg, iv measured after 2 to 720 mins by LC-tandem mass spectrometry analysis; assay type: ADME, organism-based; conditions: in vivo; in short: as §2
# [15] = target: Casein kinase I isoform alpha (Homo sapiens, UniProt P48729); experiment: Inhibition of wild-type human partial length CSNK1A1 (M1 to L301 residues) expressed in mammalian expression system after 1 hr by Z-LYTE assay
# Sequence of Casein kinase I isoform alpha (P48729 whole entry, the tested form may be a part, canonical isoform): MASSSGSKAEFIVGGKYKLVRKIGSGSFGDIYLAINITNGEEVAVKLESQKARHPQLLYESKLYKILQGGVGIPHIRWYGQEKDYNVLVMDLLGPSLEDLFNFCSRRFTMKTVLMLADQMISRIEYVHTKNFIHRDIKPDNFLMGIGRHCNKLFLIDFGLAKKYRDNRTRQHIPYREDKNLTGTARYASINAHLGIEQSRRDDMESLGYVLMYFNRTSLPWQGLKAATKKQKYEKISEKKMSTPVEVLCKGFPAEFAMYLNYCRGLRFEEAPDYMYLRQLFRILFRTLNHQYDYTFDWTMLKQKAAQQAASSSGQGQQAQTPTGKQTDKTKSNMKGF
# [16] = Drug level in plasma of nude mouse xenograted with human GIST5R cells at 100 mg/kg, po administered as single dose and measured at 30 mins; assay type: ADME, organism-based; conditions: in vivo, 0.5 h
# In short: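 GIST-5R xenograft nu/nu mice given a single 100 mg/kg oral dose; plasma drug concentration followed over a time course alongside tumor p-c-KIT, p-ERK and p-AKT.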
# [17] = target: T1, Mast/stem cell growth factor receptor Kit; experiment: Inhibition of TEL fused wild type c-KIT (unknown origin) transfected in mouse BaF3 cells assessed as reduction in phosphorylation at Y719 residue after 2 hrs by Western blot analysis; assay type: cell-based
# [18] = target: Macrophage colony-stimulating factor 1 receptor (Homo sapiens, UniProt P07333); experiment: Binding affinity to wild-type human partial length CSF1R (I564 to S939 residues) expressed in bacterial expression system assessed as enzyme remaining activity at 1 uM by Kinomescan assay relative to control; in short: as §4
# Sequence of Macrophage colony-stimulating factor 1 receptor (P07333 whole entry, the tested form may be a part): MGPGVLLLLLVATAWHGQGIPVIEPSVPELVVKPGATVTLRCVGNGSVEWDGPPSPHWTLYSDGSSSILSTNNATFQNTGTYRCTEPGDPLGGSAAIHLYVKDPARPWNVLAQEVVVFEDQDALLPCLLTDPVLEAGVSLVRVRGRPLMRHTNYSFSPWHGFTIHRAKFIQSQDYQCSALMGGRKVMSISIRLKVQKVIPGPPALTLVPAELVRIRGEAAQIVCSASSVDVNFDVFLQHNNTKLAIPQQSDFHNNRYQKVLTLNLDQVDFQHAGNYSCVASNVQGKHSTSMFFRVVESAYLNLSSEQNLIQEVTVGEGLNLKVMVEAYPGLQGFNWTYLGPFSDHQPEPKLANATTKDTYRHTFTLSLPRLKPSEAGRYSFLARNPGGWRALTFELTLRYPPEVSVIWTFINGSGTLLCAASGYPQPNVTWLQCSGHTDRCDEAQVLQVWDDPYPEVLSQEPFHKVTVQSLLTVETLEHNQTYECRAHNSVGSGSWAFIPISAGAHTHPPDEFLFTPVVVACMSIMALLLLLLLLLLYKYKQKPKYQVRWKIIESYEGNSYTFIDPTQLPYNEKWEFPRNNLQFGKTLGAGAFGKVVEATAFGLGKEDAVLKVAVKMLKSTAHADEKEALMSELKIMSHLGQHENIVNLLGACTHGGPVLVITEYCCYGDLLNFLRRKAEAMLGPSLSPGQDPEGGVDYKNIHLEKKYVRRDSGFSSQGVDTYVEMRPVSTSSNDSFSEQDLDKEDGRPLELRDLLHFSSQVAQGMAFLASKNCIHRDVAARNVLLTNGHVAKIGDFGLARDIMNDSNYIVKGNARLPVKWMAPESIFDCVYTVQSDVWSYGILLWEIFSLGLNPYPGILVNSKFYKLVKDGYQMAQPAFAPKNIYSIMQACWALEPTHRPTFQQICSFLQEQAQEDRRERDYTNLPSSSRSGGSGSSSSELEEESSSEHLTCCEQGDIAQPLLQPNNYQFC
structure (smiles),measurement,setting,value
O=C(CC(=O)Nc1ccc2c(/C=C/c3ccccn3)n[nH]c2c1)Nc1cccc(F)c1,inhibition,[1],inactive
same,inhibition,[2],Dose-dependent effect
same,IC50,[3],0.045 µM
same,Cmax,[4],378 ng/mL
same,EC50,[5],> 1 µM
same,inhibition in vivo at 100 mg/kg,[6],83%
same,Vd,[7],5.7 L/kg
same,inhibition,[8],Active
same,GI50,[9],6.06 µM
same,Activity,[10],0%
same,GI50,[11],3.46 µM
same,Activity,[12],< 1%
same,inhibition,[13],Active
same,AUC(0-t),[14],259 ng·h/mL
same,IC50,[15],> 10 µM
same,Drug uptake,[16],Active
same,EC50,[17],> 1 µM
same,Activity,[18],0%
